Experiments:
J774.A1 = experiment: Antiproliferative activity against mouse J774.A1 cells after 72 hrs by MTT conversion assay; format: cell-based; conditions: J774.A1, 72 h
Outline: (§1)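 Cells (3.4 × 10^4) plated in 96-well plates and left to adhere 2 h at 37 °C, 5% CO2/95% air; medium replaced, 1:4 serial dilutions of compound added, incubated 72 h. Viability by MTT conversion, OD read at 620 nm; % dead cells = 100 − (OD treated/OD control) × 100. 6-mercaptopurine serial dilutions run in some experiments.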

WEHI-164 = experiment: Antiproliferative activity against mouse WEHI164 cells after 72 hrs by MTT conversion assay; format: functional, cell-based; conditions: WEHI-164, 72 h; outline: as §1
HEK293 = experiment: Antiproliferative activity against human HEK293 cells after 72 hrs by MTT conversion assay; format: cell-based; conditions: HEK293, 72 h; outline: as §1

Structure (SMILES)	IC50 (J774.A1)	IC50 (WEHI-164)	IC50 (HEK293)
C[C@@H]1O[C@@H](O[C@H]2[C@H](O)[C@@H](O)[C@H](OC[C@H]3O[C@@H](OC(=O)[C@]45CCC(C)(C)C[C@H]4C4=CC[C@@H]6[C@@]7(C)CC[C@H](O[C@H]8OC[C@H](O)[C@H](O[C@@H]9O[C@H](CO)[C@@H](O)[C@H](O)[C@H]9O)[C@H]8O)C(C)(C)[C@@H]7CC[C@@]6(C)[C@]4(C)CC5)[C@H](O)[C@@H](O)[C@@H]3O)O[C@@H]2CO)[C@H](O)[C@H](O)[C@H]1O	3600 nM	7000 nM	–
C[C@@H]1O[C@@H](O[C@H]2[C@H](O)[C@@H](O)[C@H](OC[C@H]3O[C@@H](OC(=O)[C@]45CCC(C)(C)C[C@H]4C4=CC[C@@H]6[C@@]7(C)CC[C@H](O[C@H]8OC[C@H](O)[C@H](O)[C@H]8O)C(C)(C)[C@@H]7CC[C@@]6(C)[C@]4(C)CC5)[C@H](O)[C@@H](O)[C@@H]3O)O[C@@H]2CO)[C@H](O)[C@H](O)[C@H]1O	2500 nM	3400 nM	–
C[C@@H]1O[C@@H](O[C@H]2[C@H](O)[C@@H](O)[C@H](OC[C@H]3O[C@@H](OC(=O)[C@]45CCC(C)(C)C[C@H]4C4=CC[C@@H]6[C@@]7(C)CC[C@H](O[C@H]8OC[C@H](O)[C@H](O[C@@H]9O[C@H](CO)[C@@H](O[C@@H]%10O[C@H](CO)[C@@H](O)[C@H](O)[C@H]%10O)[C@H](O)[C@H]9O)[C@H]8O)C(C)(C)[C@@H]7CC[C@@]6(C)[C@]4(C)CC5)[C@H](O)[C@@H](O)[C@@H]3O)O[C@@H]2CO)[C@H](O)[C@H](O)[C@H]1O	3000 nM	–	–
C[C@@H]1O[C@@H](O[C@H]2[C@H](O)[C@@H](O)[C@H](OC[C@H]3O[C@@H](OC(=O)[C@]45CCC(C)(C)C[C@H]4C4=CC[C@@H]6[C@@]7(C)CC[C@H](O[C@@H]8O[C@H](C(=O)O)[C@@H](O)[C@H](O)[C@H]8O[C@@H]8O[C@H](CO)[C@@H](O)[C@H](O)[C@H]8O)C(C)(C)[C@@H]7CC[C@@]6(C)[C@]4(C)CC5)[C@H](O)[C@@H](O)[C@@H]3O)O[C@@H]2CO)[C@H](O)[C@H](O)[C@H]1O	6900 nM	–	–
CC1(C)CC[C@]2(C(=O)O[C@@H]3O[C@H](CO)[C@@H](O)[C@H](O)[C@H]3O)CC[C@]3(C)C(=CC[C@@H]4[C@@]5(C)CC[C@H](O[C@H]6OC[C@H](O)[C@H](O[C@@H]7O[C@H](CO)[C@@H](O)[C@H](O)[C@H]7O)[C@H]6O)C(C)(C)[C@@H]5CC[C@]43C)[C@@H]2C1	3900 nM	4600 nM	–
C[C@@H]1O[C@@H](O[C@H]2[C@H](O)[C@@H](O)[C@H](O[C@@H]3[C@@H](O)[C@H](OC[C@H]4O[C@@H](OC(=O)[C@]56CCC(C)(C)C[C@H]5C5=CC[C@@H]7[C@@]8(C)CC[C@H](O[C@H]9OC[C@H](O)[C@H](O[C@@H]%10O[C@H](CO)[C@@H](O[C@@H]%11O[C@H](CO)[C@@H](O)[C@H](O)[C@H]%11O)[C@H](O)[C@H]%10O)[C@H]9O)C(C)(C)[C@@H]8CC[C@@]7(C)[C@]5(C)CC6)[C@H](O)[C@@H](O)[C@@H]4O)O[C@H](CO)[C@H]3O)O[C@@H]2CO)[C@H](O)[C@H](O)[C@H]1O	9000 nM	–	–
C[C@@H]1O[C@@H](O[C@H]2[C@H](O)[C@@H](O)[C@H](O[C@@H]3[C@@H](O)[C@H](OC[C@H]4O[C@@H](OC(=O)[C@]56CCC(C)(C)C[C@H]5C5=CC[C@@H]7[C@@]8(C)CC[C@H](O[C@H]9OC[C@H](O)[C@H](O[C@@H]%10O[C@H](CO)[C@@H](O[C@@H]%11O[C@H](CO)[C@@H](O)[C@H](O)[C@H]%11O)[C@H](O)[C@H]%10O)[C@H]9O)C(C)(C)[C@@H]8CC[C@@]7(C)[C@]5(C)C[C@H]6O)[C@H](O)[C@@H](O)[C@@H]4O)O[C@H](CO)[C@H]3O)O[C@@H]2CO)[C@H](O)[C@H](O)[C@H]1O	320 nM	1700 nM	1300 nM
CC1(C)CC[C@]2(C(=O)O[C@@H]3O[C@H](CO)[C@@H](O)[C@H](O)[C@H]3O)[C@H](O)C[C@]3(C)C(=CC[C@@H]4[C@@]5(C)CC[C@H](O[C@@H]6O[C@H](C(=O)O)[C@@H](O)[C@H](O)[C@H]6O[C@@H]6O[C@H](CO)[C@@H](O)[C@H](O)[C@H]6O)C(C)(C)[C@@H]5CC[C@]43C)[C@@H]2C1	190 nM	340 nM	230 nM

Reference: ChEMBL document CHEMBL1157383, “Antiproliferative oleanane saponins from Meryta denhamii” (J Nat Prod, 2008)
